The subject of data set [1] is RAW264.7. The experiment in a line: Antiinflammatory activity in mouse RAW264.7 cells assessed as inhibition of LPS-induced NO production pretreated for 2 hrs followed by LPS stimulation measured after 24 hrs by Griess assay. In kind it is functional, cell-based. An outline of the steps: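 RAW264.7 murine macrophages (DMEM, 10% serum, 37 °C, 5% CO2) seeded at 5 × 10^4 cells/well and cultured 18 h. Compounds tested at 1–100 μM (DMSO 0.1% v/v), with LPS (E. coli 0127:B8) at 100 ng mL−1. Supernatant nitrite read with Griess reagent (10 min, room temperature, OD540).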
(Nitrite, measured by Griess reagent, commonly stands in for NO production.)

In data set [2] the test system is RAW264.7. The experiment in a line: Antiinflammatory activity in LPS-induced mouse RAW264.7 cells assessed as TNFalpha levels at 5 uM pretreated for 2 hrs followed by LPS stimulation and measured after 6 hrs by ELISA (reference value: 4377.1 +/- 318.6 pg/ml). In kind it is functional. An outline of the steps:
(§1)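 RAW264.7 murine macrophages (DMEM, 10% serum, 37 °C, 5% CO2) seeded at 5 × 10^5 cells per well, pretreated 2 h with compound at 10, 5, 2.5 or 1.25 μM (DMSO 0.1% v/v), then LPS (E. coli 0127:B8) 100 ng mL−1 added. Supernatant TNF-α or IL-6 read by mouse ELISA kit after 6, 12 and 24 h. Mean ± SD, n = 3, three independent experiments.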
A general note: In an ELISA, binding on a coated surface is turned into a signal by an enzyme label.

For data set [3], the system named is RAW264.7. Put plainly: Antiinflammatory activity in LPS-induced mouse RAW264.7 cells assessed as IL-6 levels at 5 uM pretreated for 2 hrs followed by LPS stimulation and measured after 24 hrs by ELISA (reference value: 1966.6 +/- 102.3 pg/ml). In kind it is functional. An outline of the steps:
as §1

Data set [4] deals with RAW264.7. Put plainly: Antiinflammatory activity in LPS-induced mouse RAW264.7 cells assessed as IL-6 levels at 5 uM pretreated for 2 hrs followed by LPS stimulation and measured after 6 hrs by ELISA (reference value: 472.3 +/- 25.8 pg/ml). It counts as functional. An outline of the steps:
as §1

The subject of data set [5] is RAW264.7. Put plainly: Antiinflammatory activity in LPS-induced mouse RAW264.7 cells assessed as TNFalpha levels at 10 uM pretreated for 2 hrs followed by LPS stimulation and measured after 12 hrs by ELISA (reference value: 5313.7 +/- 420.9 pg/ml). It counts as functional. An outline of the steps:
as §1

In data set [6] the test system is RAW264.7. Put plainly: Antiinflammatory activity in LPS-induced mouse RAW264.7 cells assessed as IL-6 levels at 5 uM pretreated for 2 hrs followed by LPS stimulation and measured after 12 hrs by ELISA (reference value: 1394 +/- 62.6 pg/ml). In kind it is functional. An outline of the steps: as §1
For data set [7], the system named is RAW264.7. Put plainly: Antiinflammatory activity in LPS-induced mouse RAW264.7 cells assessed as IL-6 levels at 2.5 uM pretreated for 2 hrs followed by LPS stimulation and measured after 6 hrs by ELISA (reference value: 472.3 +/- 25.8 pg/ml). In kind it is functional. An outline of the steps: as §1
For data set [8], the system named is RAW264.7. Put plainly: Antiinflammatory activity in LPS-induced mouse RAW264.7 cells assessed as IL-6 levels at 1.25 uM pretreated for 2 hrs followed by LPS stimulation and measured after 24 hrs by ELISA (reference value: 1966.6 +/- 102.3 pg/ml). In kind it is functional. An outline of the steps:
as §1

Data set [9] deals with RAW264.7. The experiment in a line: Antiinflammatory activity in LPS-induced mouse RAW264.7 cells assessed as TNFalpha levels at 5 uM pretreated for 2 hrs followed by LPS stimulation and measured after 24 hrs by ELISA (reference value: 9653.7 +/- 377.3 pg/ml). It counts as functional. An outline of the steps: as §1
Data set [10] concerns RAW264.7. Put plainly: Antiinflammatory activity in LPS-induced mouse RAW264.7 cells assessed as IL-6 levels at 10 uM pretreated for 2 hrs followed by LPS stimulation and measured after 24 hrs by ELISA (reference value: 1966.6 +/- 102.3 pg/ml). It counts as functional. An outline of the steps: as §1
Data set [11] has as its system RAW264.7. The experiment in a line: Antiinflammatory activity in LPS-induced mouse RAW264.7 cells assessed as IL-6 levels at 10 uM pretreated for 2 hrs followed by LPS stimulation and measured after 12 hrs by ELISA (reference value: 1394 +/- 62.6 pg/ml). It counts as functional. An outline of the steps: as §1
Data set [12] relates to RAW264.7. Put plainly: Antiinflammatory activity in LPS-induced mouse RAW264.7 cells assessed as TNFalpha levels at 1.25 uM pretreated for 2 hrs followed by LPS stimulation and measured after 6 hrs by ELISA (reference value: 4377.1 +/- 318.6 pg/ml). It counts as functional. An outline of the steps:
as §1

The subject of data set [13] is RAW264.7. The experiment in a line: Antiinflammatory activity in LPS-induced mouse RAW264.7 cells assessed as TNFalpha levels at 2.5 uM pretreated for 2 hrs followed by LPS stimulation and measured after 24 hrs by ELISA (reference value: 9653.7 +/- 377.3 pg/ml). It counts as functional. An outline of the steps: as §1
For data set [14], the system named is RAW264.7. Put plainly: Antiinflammatory activity in LPS-induced mouse RAW264.7 cells assessed as TNFalpha levels at 10 uM pretreated for 2 hrs followed by LPS stimulation and measured after 24 hrs by ELISA (reference value: 9653.7 +/- 377.3 pg/ml). It counts as functional. An outline of the steps: as §1
The nature of data set [15]: Cytotoxicity against mouse RAW264.7 cells assessed as cell viability at 10 uM after 48 hrs by MTT assay (reference value: 100%). In kind it is cell-based. Particulars: read-out: Activity. An outline of the steps: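 RAW264.7 cells seeded at 4 × 10^3 per well, cultured overnight, exposed to compound (DMSO 0.1% v/v) for 48 h. MTT 0.5 mg mL−1 added for 4 h at 37 °C, formazan dissolved in DMSO, OD570 read. Viability relative to medium-only cells set as 100%. Mean ± SD (n = 5), three independent experiments.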
On the technique in general: Tetrazolium dyes change colour on reduction, which living cells bring about.

Data set [16] deals with RAW264.7. The experiment in a line: Antiinflammatory activity in LPS-induced mouse RAW264.7 cells assessed as TNFalpha levels at 1.25 uM pretreated for 2 hrs followed by LPS stimulation and measured after 24 hrs by ELISA (reference value: 9653.7 +/- 377.3 pg/ml). In kind it is functional. An outline of the steps:
as §1

Data set [17] has as its system RAW264.7. Put plainly: Antiinflammatory activity in LPS-induced mouse RAW264.7 cells assessed as IL-6 levels at 2.5 uM pretreated for 2 hrs followed by LPS stimulation and measured after 24 hrs by ELISA (reference value: 1966.6 +/- 102.3 pg/ml). In kind it is functional. An outline of the steps:
as §1

The subject of data set [18] is RAW264.7. The experiment in a line: Antiinflammatory activity in LPS-induced mouse RAW264.7 cells assessed as IL-6 levels at 10 uM pretreated for 2 hrs followed by LPS stimulation and measured after 6 hrs by ELISA (reference value: 472.3 +/- 25.8 pg/ml). It counts as functional. An outline of the steps:
as §1

In data set [19] the test system is RAW264.7. The experiment in a line: Antiinflammatory activity in LPS-induced mouse RAW264.7 cells assessed as IL-6 levels at 2.5 uM pretreated for 2 hrs followed by LPS stimulation and measured after 12 hrs by ELISA (reference value: 1394 +/- 62.6 pg/ml). In kind it is functional. An outline of the steps: as §1
In data set [20] the test system is RAW264.7. Put plainly: Antiinflammatory activity in LPS-induced mouse RAW264.7 cells assessed as IL-6 levels at 1.25 uM pretreated for 2 hrs followed by LPS stimulation and measured after 6 hrs by ELISA (reference value: 472.3 +/- 25.8 pg/ml). It counts as functional. An outline of the steps:
as §1

The test system of data set [21] is RAW264.7. Put plainly: Antiinflammatory activity in LPS-induced mouse RAW264.7 cells assessed as IL-6 levels at 1.25 uM pretreated for 2 hrs followed by LPS stimulation and measured after 12 hrs by ELISA (reference value: 1394 +/- 62.6 pg/ml). It counts as functional. An outline of the steps:
as §1

The subject of data set [22] is RAW264.7. Put plainly: Antiinflammatory activity in LPS-induced mouse RAW264.7 cells assessed as TNFalpha levels at 5 uM pretreated for 2 hrs followed by LPS stimulation and measured after 12 hrs by ELISA (reference value: 5313.7 +/- 420.9 pg/ml). In kind it is functional. An outline of the steps:
as §1

Data set [23] relates to RAW264.7. Put plainly: Antiinflammatory activity in LPS-induced mouse RAW264.7 cells assessed as TNFalpha levels at 2.5 uM pretreated for 2 hrs followed by LPS stimulation and measured after 6 hrs by ELISA (reference value: 4377.1 +/- 318.6 pg/ml). In kind it is functional. An outline of the steps:
as §1

The test system of data set [24] is RAW264.7. Put plainly: Antiinflammatory activity in LPS-induced mouse RAW264.7 cells assessed as TNFalpha levels at 10 uM pretreated for 2 hrs followed by LPS stimulation and measured after 6 hrs by ELISA (reference value: 4377.1 +/- 318.6 pg/ml). It counts as functional. An outline of the steps:
as §1

Turning to `CC1C[C@@H](O/C=C2/C(=O)OC3c4ccccc4CC23)OC1=O` (some centres undefined), in data set [1], the IC50 – broadly, the concentration that gives 50% inhibition – was 44.5 µM.

As to `C[C@@H]1C[C@H]2[C@@H]3CCC4=CC(=O)C=C[C@]4(C)[C@@]3(F)[C@@H](O)C[C@]2(C)[C@@]1(O)C(=O)CO` [DEXAMETHASONE], the Activity in data set [2] amounted to 3219.4 pg/mL; in [3], 1336.5 pg/mL; in data set [4], 332.8 pg/mL; in [5], 3393.5 pg/mL; in data set [6] it was 927.7 pg/mL; in [7], 393.4 pg/mL. The Activity in data set [8] is 1770.4 pg/mL; in [9] it was 7533.7 pg/mL; in data set [10], 924.1 pg/mL; in [11], 791 pg/mL; in data set [12], 4056.3 pg/mL; in data set [13] it was 8187.9 pg/mL. Further, the Activity in data set [14] came to 6458.3 pg/mL; in data set [16] it was 8748.1 pg/mL; in data set [17], 1594.9 pg/mL; in data set [18], 269.5 pg/mL; in data set [19], 1120.3 pg/mL; in data set [20] it was 422.7 pg/mL. In addition, the Activity in data set [21] was 1240.5 pg/mL; in data set [22], 4063.6 pg/mL; in [23] it was 3671.8 pg/mL; in [24], 2655 pg/mL. Besides, the viability at 48 h, 10 µM in data set [15] was 100%. Also, the IC50 in data set [1] stood at 2.66 µM.

Regarding `CC1=C[C@H](O/C=C2/C(=O)OC3c4ccccc4CC23)OC1=O` (some centres undefined), the IC50 in [1] came out at 4.06 µM.

Turning to `CC1=C[C@H](O/C=C2/C(=O)O[C@H]3c4ccccc4C[C@@H]23)OC1=O`, the IC50 in [1] was determined as 6.34 µM.

Consider `CC1C[C@H](O/C=C2/C(=O)O[C@H]3c4ccccc4C[C@@H]23)OC1=O` (some centres undefined), for which the IC50 in data set [1] is 60.5 µM.

With `CC1=C[C@@H](O/C=C2/C(=O)OC3c4ccccc4CC23)OC1=O` (some centres undefined), the 50% inhibitory concentration (IC50) in data set [1] amounted to 4.32 µM.

With `CC1C[C@@H](O/C=C2/C(=O)O[C@@H]3c4ccccc4C[C@H]23)OC1=O` (some centres undefined), the 50% inhibitory concentration (IC50) in data set [1] was determined as 64.6 µM.

Regarding `CC1C[C@@H](O/C=C2/C(=O)O[C@H]3c4ccccc4C[C@@H]23)OC1=O` (some centres undefined), the IC50 in data set [1] was 35.4 µM.

For `CC1C[C@H](O/C=C2/C(=O)OC3c4ccccc4CC23)OC1=O` (some centres undefined), the concentration for half-maximal inhibition (IC50) in data set [1] is 42.1 µM.

Turning to `CC1=C[C@@H](O/C=C2/C(=O)O[C@@H]3c4ccccc4C[C@H]23)OC1=O`, the IC50 in data set [1] was found to be 6.62 µM.

`CC1C[C@H](O/C=C2/C(=O)O[C@@H]3c4ccccc4C[C@H]23)OC1=O` (some centres undefined): the 50% inhibitory concentration (IC50) in data set [1] is 32.3 µM.

Source of the values: ChEMBL document CHEMBL4257465, “Strigolactones: a plant phytohormone as novel anti-inflammatory agents” (Medchemcomm, 2018).
